Source: ChEMBL document CHEMBL3739413, “Discovery of substituted-2,4-dimethyl-(naphthalene-4-carbonyl)amino-benzoic acid as potent and selective EP4 antagonists” (Bioorg Med Chem Lett, 2016)
Converted amounts (≈) assume the structure as drawn. Blank lines part the entries; values can stand above or below the compound they belong to.

Columns and labels:
[1] = target: T1, Prostaglandin E2 receptor EP4 subtype (Homo sapiens, UniProt P35408); assay: Antagonist activity at human EP4 receptor in HEK293 cells assessed as inhibition of PGE2-induced cAMP accumulation; assay type: functional, cell-based
In short: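 HEK293 cells; functional readout was inhibition of PGE2-induced cAMP accumulation. IC50 reported ± SEM, with number of experiments.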

[2] = target: T1, Prostaglandin E2 receptor EP4 subtype; assay: Potency index, ratio of IC50 for CJ-023423 to IC50 for test compound against EP4 receptor in human whole blood; assay type: tissue-based
[3] = target: T1, Prostaglandin E2 receptor EP4 subtype; assay: Antagonist activity at human EP4 receptor
[4] = target: T1, Prostaglandin E2 receptor EP4 subtype; assay: Antagonist activity at EP4 receptor in human whole blood assessed as reversal of inhibition of PGE2 mediated LPS-induced TNF alpha production pretreated for 30 mins using 3,3',5,5' tetramethylbiphenyl-4,4'-diamine substrate measured after 20 to 24 hrs by immunoassay; assay type: tissue-based
In short: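 Pooled heparinized blood from volunteer donors (no NSAIDs or celecoxib for 48 h, no glucocorticoids for 2 weeks). Compounds added in triplicate as 7-point curves from DMSO stocks at 100× final, preincubated 30 min at 37 °C under 5% CO2. Stimulated with LPS ± PGE2 (final 10 nM), incubated 20–24 h, plasma TNFα read by ELISA at A450–A650. IC50 from sigmoidal fit, reported as geometric mean ± SD.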

[5] = Ratio of Cmax in rat to IC50 for EP4 in human whole blood
[6] = Tmax in rat at 5 mg/kg, po; assay type: ADME, organism-based; settings: in vivo
[7] = Oral bioavailability in rat at 5 mg/kg; assay type: ADME, organism-based; settings: in vivo
[8] = Drug metabolism in rat hepatic microsomes incubated for 30 mins in presence of NADPH; assay type: ADME, Microsome; settings: liver microsomes, read-out: Drug metabolism
In short: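 Compound incubated 30 min with rat liver microsomes and NADPH; percent metabolized reported.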

[9] = Clearance in rat at 1 mg/kg, iv; assay type: ADME, organism-based; settings: in vivo
In short: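 Rat dosed intravenously at 1 mg/kg.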

[10] = Cmax in rat at 5 mg/kg, po; assay type: ADME, organism-based; design: dose 5 mg/kg, route oral; settings: in vivo
[11] = Drug metabolism in rat hepatic microsomes; assay type: ADME, Microsome; settings: liver microsomes, read-out: Drug metabolism
[12] = Aqueous solubility of the compound at pH 6; assay type: physicochemical; settings: aqueous medium
[13] = Drug metabolism in human hepatic microsomes; assay type: ADME, Microsome; settings: liver microsomes, read-out: Drug metabolism
Cytochrome P450 3A4 = Cytochrome P450 3A4 (Homo sapiens, UniProt P08684); assay: Inhibition of CYP3A4 (unknown origin); assay type: ADME
[14] = target: Prostaglandin E2 receptor EP2 subtype (Homo sapiens, UniProt P43116); assay: Antagonist activity at human EP2 receptor
[15] = target: T2, Prostaglandin E2 receptor EP1 subtype (Homo sapiens, UniProt P34995); assay: Antagonist activity at human EP1 receptor
T2 sequence (P34995 whole entry): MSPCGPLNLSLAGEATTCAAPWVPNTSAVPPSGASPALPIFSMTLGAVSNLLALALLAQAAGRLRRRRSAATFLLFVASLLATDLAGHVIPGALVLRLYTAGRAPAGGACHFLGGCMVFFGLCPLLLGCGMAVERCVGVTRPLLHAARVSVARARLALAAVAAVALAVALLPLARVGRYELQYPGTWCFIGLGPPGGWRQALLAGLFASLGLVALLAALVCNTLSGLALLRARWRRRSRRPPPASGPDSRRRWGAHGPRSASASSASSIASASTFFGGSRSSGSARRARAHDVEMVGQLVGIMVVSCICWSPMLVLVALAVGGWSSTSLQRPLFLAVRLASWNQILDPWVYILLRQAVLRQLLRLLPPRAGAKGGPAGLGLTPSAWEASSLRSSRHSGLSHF

Cytochrome P450 2D6 = Cytochrome P450 2D6 (Homo sapiens, UniProt P10635); assay: Inhibition of CYP2D6 (unknown origin); assay type: ADME
Cytochrome P450 2C9 = Cytochrome P450 2C9 (Homo sapiens, UniProt P11712); assay: Inhibition of CYP2C9 (unknown origin); assay type: ADME
Cytochrome P450 2C8 = target: T3, Cytochrome P450 2C8 (Homo sapiens, UniProt P10632); assay: Inhibition of CYP2C8 (unknown origin); assay type: ADME
T3 sequence (P10632 whole entry): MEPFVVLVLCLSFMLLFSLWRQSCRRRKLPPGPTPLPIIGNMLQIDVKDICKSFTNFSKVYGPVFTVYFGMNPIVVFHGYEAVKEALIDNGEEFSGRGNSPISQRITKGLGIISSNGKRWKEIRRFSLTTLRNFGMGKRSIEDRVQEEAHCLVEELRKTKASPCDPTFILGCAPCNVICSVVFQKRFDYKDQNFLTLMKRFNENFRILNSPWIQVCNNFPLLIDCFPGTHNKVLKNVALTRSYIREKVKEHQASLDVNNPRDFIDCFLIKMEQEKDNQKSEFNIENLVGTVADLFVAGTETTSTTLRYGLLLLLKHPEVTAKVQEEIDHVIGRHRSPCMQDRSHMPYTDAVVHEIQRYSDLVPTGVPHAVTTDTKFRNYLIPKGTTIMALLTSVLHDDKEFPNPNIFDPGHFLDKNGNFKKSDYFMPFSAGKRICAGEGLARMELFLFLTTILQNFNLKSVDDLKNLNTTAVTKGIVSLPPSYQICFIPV

[16] = target: T4, Prostaglandin E2 receptor EP3 subtype (Homo sapiens, UniProt P43115); assay: Antagonist activity at human EP3 receptor
T4 sequence (P43115 whole entry): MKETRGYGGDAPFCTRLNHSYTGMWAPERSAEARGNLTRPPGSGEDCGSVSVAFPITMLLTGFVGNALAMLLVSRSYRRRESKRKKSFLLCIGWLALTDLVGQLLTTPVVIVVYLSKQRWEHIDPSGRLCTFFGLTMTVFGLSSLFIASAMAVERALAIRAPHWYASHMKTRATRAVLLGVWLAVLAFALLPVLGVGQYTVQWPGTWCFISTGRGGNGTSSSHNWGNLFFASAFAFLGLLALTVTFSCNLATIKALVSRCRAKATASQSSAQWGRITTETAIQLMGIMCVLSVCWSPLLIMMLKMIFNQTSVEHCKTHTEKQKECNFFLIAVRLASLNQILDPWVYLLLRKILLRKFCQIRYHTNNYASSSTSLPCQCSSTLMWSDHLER

Cytochrome P450 1A2 = target: T5, Cytochrome P450 1A2 (Homo sapiens, UniProt P05177); assay: Inhibition of CYP1A2 (unknown origin); assay type: ADME
T5 sequence (P05177 whole entry): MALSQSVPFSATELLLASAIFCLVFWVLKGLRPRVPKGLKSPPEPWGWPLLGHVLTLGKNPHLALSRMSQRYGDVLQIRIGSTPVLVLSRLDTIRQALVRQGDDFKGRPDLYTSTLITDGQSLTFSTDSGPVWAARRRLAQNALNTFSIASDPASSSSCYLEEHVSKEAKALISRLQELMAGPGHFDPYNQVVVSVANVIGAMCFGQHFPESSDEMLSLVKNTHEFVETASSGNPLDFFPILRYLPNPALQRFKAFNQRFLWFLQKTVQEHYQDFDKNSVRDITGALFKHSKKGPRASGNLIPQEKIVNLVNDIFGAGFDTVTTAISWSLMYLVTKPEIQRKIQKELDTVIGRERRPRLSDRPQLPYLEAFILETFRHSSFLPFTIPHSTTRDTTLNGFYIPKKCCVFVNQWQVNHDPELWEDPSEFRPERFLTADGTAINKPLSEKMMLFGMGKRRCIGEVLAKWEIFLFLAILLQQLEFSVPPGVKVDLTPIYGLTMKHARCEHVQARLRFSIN

Cytochrome P450 2B6 = target: T6, Cytochrome P450 2B6 (Homo sapiens, UniProt P20813); assay: Inhibition of CYP2B6 (unknown origin); assay type: ADME
T6 sequence (P20813 whole entry): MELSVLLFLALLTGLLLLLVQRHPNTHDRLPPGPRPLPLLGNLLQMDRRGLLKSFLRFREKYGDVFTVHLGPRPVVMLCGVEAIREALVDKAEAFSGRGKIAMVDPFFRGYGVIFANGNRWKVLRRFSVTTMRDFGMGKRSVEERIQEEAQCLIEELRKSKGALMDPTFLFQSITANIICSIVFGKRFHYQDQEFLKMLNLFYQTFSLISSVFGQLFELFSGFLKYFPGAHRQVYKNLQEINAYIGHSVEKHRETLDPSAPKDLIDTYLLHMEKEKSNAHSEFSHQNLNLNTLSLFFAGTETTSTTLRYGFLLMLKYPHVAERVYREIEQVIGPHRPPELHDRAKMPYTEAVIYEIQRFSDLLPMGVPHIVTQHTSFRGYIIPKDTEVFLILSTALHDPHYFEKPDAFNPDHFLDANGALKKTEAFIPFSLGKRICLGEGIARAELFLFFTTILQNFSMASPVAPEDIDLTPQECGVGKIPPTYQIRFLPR

Cytochrome P450 2C19 = Cytochrome P450 2C19 (Homo sapiens, UniProt P33261); assay: Inhibition of CYP2C19 (unknown origin); assay type: ADME
Chain of Cytochrome P450 2C19 (P33261 whole entry): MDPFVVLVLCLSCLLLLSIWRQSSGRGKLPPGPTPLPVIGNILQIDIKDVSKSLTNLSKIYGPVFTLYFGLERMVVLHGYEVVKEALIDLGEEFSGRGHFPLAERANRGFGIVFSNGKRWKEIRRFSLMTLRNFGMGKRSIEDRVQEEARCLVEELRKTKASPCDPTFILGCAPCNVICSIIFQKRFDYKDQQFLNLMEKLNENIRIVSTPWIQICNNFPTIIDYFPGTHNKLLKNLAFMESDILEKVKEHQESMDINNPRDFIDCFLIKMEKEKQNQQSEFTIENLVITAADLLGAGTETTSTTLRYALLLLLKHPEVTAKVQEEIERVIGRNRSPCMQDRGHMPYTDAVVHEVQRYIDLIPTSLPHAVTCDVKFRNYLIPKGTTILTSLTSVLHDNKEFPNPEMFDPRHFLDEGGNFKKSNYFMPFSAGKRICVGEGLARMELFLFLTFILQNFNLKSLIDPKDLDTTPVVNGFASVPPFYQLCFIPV

T1 sequence (P35408 whole entry): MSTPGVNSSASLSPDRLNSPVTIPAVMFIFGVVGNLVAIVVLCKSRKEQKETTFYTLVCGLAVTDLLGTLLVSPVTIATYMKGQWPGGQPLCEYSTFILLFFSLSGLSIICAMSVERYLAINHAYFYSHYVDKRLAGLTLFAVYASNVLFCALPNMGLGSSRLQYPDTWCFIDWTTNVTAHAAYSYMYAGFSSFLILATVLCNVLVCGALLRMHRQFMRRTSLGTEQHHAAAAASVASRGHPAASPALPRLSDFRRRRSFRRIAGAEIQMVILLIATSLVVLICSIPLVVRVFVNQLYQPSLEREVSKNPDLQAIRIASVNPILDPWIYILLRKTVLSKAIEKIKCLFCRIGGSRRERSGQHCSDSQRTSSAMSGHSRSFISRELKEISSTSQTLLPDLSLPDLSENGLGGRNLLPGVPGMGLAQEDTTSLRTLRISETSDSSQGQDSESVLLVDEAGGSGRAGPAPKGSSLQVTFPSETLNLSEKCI
Chain of Prostaglandin E2 receptor EP2 subtype (P43116 whole entry): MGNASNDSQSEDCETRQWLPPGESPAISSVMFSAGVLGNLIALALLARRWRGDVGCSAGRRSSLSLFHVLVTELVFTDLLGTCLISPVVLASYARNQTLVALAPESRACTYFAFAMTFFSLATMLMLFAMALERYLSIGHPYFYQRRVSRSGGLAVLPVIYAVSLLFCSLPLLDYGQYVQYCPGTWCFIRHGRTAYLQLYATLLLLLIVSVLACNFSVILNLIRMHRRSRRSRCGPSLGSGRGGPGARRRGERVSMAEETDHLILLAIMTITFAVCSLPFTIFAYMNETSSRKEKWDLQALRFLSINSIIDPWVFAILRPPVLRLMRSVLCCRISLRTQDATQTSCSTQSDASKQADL
Chain of Cytochrome P450 3A4 (P08684 whole entry): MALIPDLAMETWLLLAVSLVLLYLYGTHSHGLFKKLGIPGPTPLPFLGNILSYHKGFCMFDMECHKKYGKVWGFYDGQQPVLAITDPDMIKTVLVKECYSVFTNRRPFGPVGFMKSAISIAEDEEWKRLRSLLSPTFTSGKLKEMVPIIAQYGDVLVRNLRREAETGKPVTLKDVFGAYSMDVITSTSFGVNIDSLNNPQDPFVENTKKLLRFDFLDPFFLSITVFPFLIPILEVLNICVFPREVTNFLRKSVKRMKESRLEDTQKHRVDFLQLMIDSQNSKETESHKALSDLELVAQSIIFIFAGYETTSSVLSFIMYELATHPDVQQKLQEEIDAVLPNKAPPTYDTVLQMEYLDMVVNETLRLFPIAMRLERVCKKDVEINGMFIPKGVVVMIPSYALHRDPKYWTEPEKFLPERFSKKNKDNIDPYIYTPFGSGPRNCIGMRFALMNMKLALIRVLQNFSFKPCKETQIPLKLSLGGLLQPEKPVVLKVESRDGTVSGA
Chain of Cytochrome P450 2C9 (P11712 whole entry): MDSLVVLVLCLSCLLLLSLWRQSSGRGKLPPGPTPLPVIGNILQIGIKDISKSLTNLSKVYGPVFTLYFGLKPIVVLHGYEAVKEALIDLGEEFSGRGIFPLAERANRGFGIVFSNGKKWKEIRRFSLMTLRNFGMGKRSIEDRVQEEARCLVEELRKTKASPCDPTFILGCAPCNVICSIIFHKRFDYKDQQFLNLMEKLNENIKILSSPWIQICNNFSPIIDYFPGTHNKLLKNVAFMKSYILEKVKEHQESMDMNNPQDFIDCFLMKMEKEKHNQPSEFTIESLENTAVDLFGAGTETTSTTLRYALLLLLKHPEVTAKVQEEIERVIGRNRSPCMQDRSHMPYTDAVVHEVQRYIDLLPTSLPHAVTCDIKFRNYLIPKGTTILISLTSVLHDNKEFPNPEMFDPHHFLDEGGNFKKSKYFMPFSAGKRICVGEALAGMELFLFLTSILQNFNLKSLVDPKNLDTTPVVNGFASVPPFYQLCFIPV
Chain of Cytochrome P450 2D6 (P10635 whole entry): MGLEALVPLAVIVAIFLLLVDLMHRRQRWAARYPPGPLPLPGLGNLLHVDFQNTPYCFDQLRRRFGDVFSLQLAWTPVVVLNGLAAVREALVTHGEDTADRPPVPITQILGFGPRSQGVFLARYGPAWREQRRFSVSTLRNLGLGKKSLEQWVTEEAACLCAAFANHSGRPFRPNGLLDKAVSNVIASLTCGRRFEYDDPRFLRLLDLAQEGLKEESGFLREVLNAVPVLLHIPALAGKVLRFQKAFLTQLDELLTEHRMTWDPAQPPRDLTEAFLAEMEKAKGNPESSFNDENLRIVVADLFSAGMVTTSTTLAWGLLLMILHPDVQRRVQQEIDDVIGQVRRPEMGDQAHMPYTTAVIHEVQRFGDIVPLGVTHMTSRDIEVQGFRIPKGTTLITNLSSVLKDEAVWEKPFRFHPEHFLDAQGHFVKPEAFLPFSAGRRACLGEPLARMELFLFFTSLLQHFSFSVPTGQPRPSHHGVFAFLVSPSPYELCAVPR

IC50 [1]: > 25000 nM
Ki [3]: > 19200 nM
IC50 [4]: > 30000 nM
SMILES: Cc1cccc(C)c1NC(=O)c1cc(-c2ccc(C(=O)O)cc2)nc2ccccc12

IC50 [1]: 128 nM
metabolised [11]: 64%
Ki [3]: 512 nM
IC50 [4]: > 30000 nM
solubility [12]: < 1 µg/mL
metabolised [13]: 71%
SMILES: Cc1cccc(C)c1NC(=O)c1cc(-c2ccccc2)nc2ccccc12

IC50 [1]: 3.08 nM
Ki [3]: 52.3 nM
IC50 [4]: 501 nM
Tmax [6]: 15 min
bioavailability [7]: 3%
metabolised at 0.5 h [8]: < 1%
clearance [9]: 59.6 mL/min/kg
Cmax [10]: 42.3 ng/mL
SMILES: Cc1cc(C(=O)O)cc(C)c1NC(=O)c1cc(-c2cccc(CO)c2)nc2ccccc12
Ratio [5]: 0.2

IC50 [1]: 5.2 nM
Ratio IC50 [2]: > 5
Ki [3]: 17 nM
IC50 [4]: 312 nM
SMILES: Cc1ccc(C(=O)O)c(C)c1NC(=O)c1cc(-c2cccc(CO)c2)nc2ccccc12

IC50 [1]: 11.2 nM
Ki [3]: 39.2 nM
IC50 [4]: 1980 nM
SMILES: Cc1cc(C(=O)O)cc(C)c1NC(=O)c1cc(-c2ccccc2)nc2ccccc12

More lines, now with the values behind:

SMILES: Cc1ccc(C(=O)O)c(C)c1NC(=O)c1cc(-c2cccc(CO)c2)cc2ccccc12
IC50 [1]: 2.42 nM
Ratio IC50 [2]: > 250
Ki [3]: 1.98 nM
IC50 [4]: 6.2 nM
Ratio [5]: 33
Tmax [6]: 15 min
bioavailability [7]: 6%
metabolised at 0.5 h [8]: < 1%
clearance [9]: 23.8 mL/min/kg
Cmax [10]: 85.7 ng/mL

SMILES: Cc1cc(C(=O)O)cc(C)c1NC(=O)c1cc(-c2cccc(CO)c2)cc2ccccc12
IC50 [1]: 1.11 nM
Ki [3]: 3.54 nM
IC50 [4]: 136 nM

SMILES: Cc1ccc(C(=O)O)c(C)c1NC(=O)c1cc(-c2ccccc2)cc2ccccc12
IC50 [1]: 5.65 nM
Ki [3]: 6.72 nM
IC50 [4]: 577 nM

SMILES: CCc1nc2c(C)nc(C)cc2n1-c1ccc(CCNC(=O)NS(=O)(=O)c2ccc(C)cc2)cc1 [GRAPIPRANT]
metabolised [11]: 5%
IC50 [4]: 1520 nM
solubility [12]: 977 µg/mL (≈ 1990 µM)
metabolised [13]: 2%

SMILES: Cc1cc(C(=O)O)cc(C)c1NC(=O)c1cc(-c2ccccc2)cc2ccccc12
IC50 [1]: 3.48 nM
Ki [3]: 8.04 nM
IC50 [4]: 623 nM

SMILES: Cc1ccc(C(=O)O)c(C)c1NC(=O)c1cc(-c2cccc(Cl)c2)cc2ccccc12
IC50 [1]: 3.62 nM
Ki [3]: 3.49 nM
IC50 (Cytochrome P450 3A4): > 10000 nM
IC50 [14]: 3700 nM
Ki [14]: 2800 nM
IC50 [4]: 243 nM
IC50 [15]: > 25000 nM
Ki [15]: > 19500 nM
Ratio [5]: 104
IC50 (Cytochrome P450 2D6): > 10000 nM
Tmax [6]: 60 min
IC50 (Cytochrome P450 2C9): > 10000 nM
IC50 (Cytochrome P450 2C8): > 10000 nM
IC50 [16]: > 25000 nM
Ki [16]: > 17500 nM
bioavailability [7]: 100%
IC50 (Cytochrome P450 1A2): > 10000 nM
IC50 (Cytochrome P450 2B6): > 10000 nM
metabolised at 0.5 h [8]: 7%
clearance [9]: 1.9 mL/min/kg
Cmax [10]: 10900 ng/mL
IC50 (Cytochrome P450 2C19): > 10000 nM
